Measured values pooled from the literature.
Compare with care: the assays were run in different laboratories. In brackets after ≈: the same amount, converted by molar mass.
Organism: Mycobacterium tuberculosis
Read-out: microbial growth
Strain: H37RV

SMILES	measurement	result
COCCNC(=O)c1sc2nc(-c3ccc(OC)cc3)cc(C(F)(F)F)c2c1N	IC50	> 100 µM
N#Cc1cncc(Cn2c(=S)[nH]c3cc(CO)c(Cl)cc3c2=O)c1	MIC90	2.7 µM
FC(F)(F)Oc1ccc(CCNc2cc(-c3ccccn3)nc3nncn23)cc1	MIC	4 µM (≈ 1.6 µg/mL)
CC(c1cccnc1)n1c(=S)[nH]c2ccc(Cl)cc2c1=O (centres unmarked)	MIC90	66.2 µM
Nc1c(C(=O)NCc2ccc(F)cc2)sc2nc(-c3ccccc3)ccc12	IC50	> 100 µM
O=c1c2cc(Cl)ccc2[nH]c(=S)n1Cc1cncc(-c2nnn[nH]2)c1	MIC90	> 100 µM
COc1ccc(-c2cc(C(F)(F)F)c3c(N)c(C(=O)NCCc4ccccc4)sc3n2)cc1	IC50	> 100 µM
NNC(=O)c1ccncc1	MIC50	0.56 µg/mL (≈ 4.08 µM)
Cc1ccc(CCNc2cc(-c3ccccn3)nc3cc(Br)nn23)cc1	MIC	25 µM (≈ 10.2 µg/mL)
NCC[C@H](O)C(=O)N[C@@H]1C[C@H](N)[C@@H](O[C@H]2O[C@H](CN)[C@@H](O)[C@H](O)[C@H]2O)[C@H](O)[C@H]1O[C@H]1O[C@H](CO)[C@@H](O)[C@H](N)[C@H]1O	MIC90	3.3 µg/mL
Clc1ccc(CCNc2cc(-c3ccccn3)nc3cc(Br)nn23)cc1	MIC	36 µM (≈ 15.4 µg/mL)
O=c1c2ccncc2[nH]c(=S)n1Cc1cccnc1	MIC90	> 100 µM
Nc1c(C(=O)N2CCOCC2)sc2nc(Cl)ccc12	IC50	> 100 µM
CC(CNc1cc(-c2ccccn2)nc2nncn12)c1ccccc1 (centres unmarked)	IC90	35 µM
